“Also recorded” adds a separate entry of the source.
Columns and labels:
[1] = biological target: T1, EphB1 T697G (Homo sapiens, UniProt P54762, T697G); test: EphB1 autophosphorylation in transfected HEK293 cells; format: cell-based
T1 sequence (P54762 18-984 T697G): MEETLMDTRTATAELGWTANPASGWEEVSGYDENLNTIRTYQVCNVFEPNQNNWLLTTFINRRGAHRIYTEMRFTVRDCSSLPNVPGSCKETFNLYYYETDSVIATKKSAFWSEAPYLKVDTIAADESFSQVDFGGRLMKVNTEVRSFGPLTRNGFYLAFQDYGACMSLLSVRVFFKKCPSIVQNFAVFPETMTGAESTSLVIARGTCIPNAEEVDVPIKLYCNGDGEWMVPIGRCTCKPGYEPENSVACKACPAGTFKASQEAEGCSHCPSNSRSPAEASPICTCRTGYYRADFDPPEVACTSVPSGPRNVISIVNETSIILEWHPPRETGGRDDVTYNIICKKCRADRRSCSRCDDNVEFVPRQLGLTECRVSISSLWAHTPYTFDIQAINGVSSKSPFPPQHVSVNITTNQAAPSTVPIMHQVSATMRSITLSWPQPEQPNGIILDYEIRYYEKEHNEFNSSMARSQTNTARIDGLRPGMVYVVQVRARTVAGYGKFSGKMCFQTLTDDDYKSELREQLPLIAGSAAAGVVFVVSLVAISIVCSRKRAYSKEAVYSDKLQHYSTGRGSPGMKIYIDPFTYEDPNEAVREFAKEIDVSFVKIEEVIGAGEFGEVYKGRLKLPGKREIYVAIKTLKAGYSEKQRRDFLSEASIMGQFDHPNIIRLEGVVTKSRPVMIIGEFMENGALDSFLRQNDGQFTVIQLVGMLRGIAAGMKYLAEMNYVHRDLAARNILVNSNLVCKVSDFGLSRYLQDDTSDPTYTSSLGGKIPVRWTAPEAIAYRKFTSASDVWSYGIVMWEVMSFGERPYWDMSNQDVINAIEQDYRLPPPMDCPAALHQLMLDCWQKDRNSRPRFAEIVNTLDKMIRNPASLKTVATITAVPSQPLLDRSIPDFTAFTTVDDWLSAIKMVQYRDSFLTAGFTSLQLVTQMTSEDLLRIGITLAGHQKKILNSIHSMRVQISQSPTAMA
Procedure, shortened: (§1)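 HEK293 cells transfected with Eph kinase variants were exposed to a range of test compound concentrations. Lysate protein was quantified by BCA and normalized before Western blotting. Blots were probed for phospho-EphB, total EphB1 or EphB3, and β-actin, giving autophosphorylation relative to total receptor.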

[2] = tested on: EphB3 WT; test: EphB3 autophosphorylation in HEK293 cells co-expressing EphB3 WT; format: cell-based, human; settings: 100 nM; HEK293 co-expressing EphB3 WT and EphB1 T697G; ephrin-B2 stimulation
Procedure, shortened: as §1

In the case of Cc1cccc(Cc2nn(C(C)(C)C)c3ncnc(N)c23)c1 [3MB-PP1], the “inhibition of the three EphB1 alleles in cells” value ([1]; 100 nM, HEK293, tested on WT, G703C, T697G) was “only inhibited the analog-sensitive allele; also recorded: only inhibited EphB1^T697G”, the “autophosphorylation of EphB1 T697G” value ([1]; 100 nM, HEK293 co-expressing EphB3 WT and EphB1 T697G, ephrin-B2 stimulation) was “abolished” and the “selectivity factor between the two EphB1 mutants (T697G over G703C)” value ([1]; in cells) was ~ 500. The “autophosphorylation of EphB3 WT” value [2] was “little effect”.

Reference: paper PMC7485388 (ACS chemical biology, 2017)
